In assay [1] the test system is Cavia porcellus. In words: In vivo PAF induced bronchoconstriction tested in guinea pig. In kind it is functional. In short, it runs like this: (§1)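 Anesthetized guinea pigs, compound given po in H2O 2 h before iv PAF challenge (0.05 mg/kg); bronchoconstriction (Konzett-Rosler) and hemoconcentration measured. ED50 from dose-response curves, at least five doses, four to seven animals per dose.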

Assay [2] relates to Cavia porcellus. In words: In vivo PAF induced hemoconcentration tested in guinea pig. In kind it is functional. In short, it runs like this: as §1
Assay [3] deals with Platelet-activating factor receptor (Homo sapiens, UniProt P25105). In words: In vitro PAF antagonistic activity by determining [3H]PAF binding to the PAF-receptor of human platelets. In short, it runs like this:
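Human platelets incubated with [3H]PAF; free ligand removed by centrifugation, bound radioactivity counted 1 min by liquid scintillation. Specific binding = total minus nonspecific binding (0.37 mM unlabeled PAF).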

Assay [4] concerns Cavia porcellus. In words: In vivo PAF induced bronchoconstriction tested in guinea pig at 20 mg/kg dose. It is filed as functional. The method, boiled down:
(§2)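 Anesthetized guinea pigs given compound po in H2O at 20 mg/kg, 2 h before iv PAF (0.05 mg/kg); percent inhibition of bronchoconstriction (Konzett-Rosler) or hemoconcentration, three to five animals.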

Assay [5] has as its system Cavia porcellus. In words: In vivo PAF induced hemoconcentration tested in guinea pig at 20 mg/kg dose. In kind it is functional. The method, boiled down:
as §2

Consider eleven compounds from ChEMBL document CHEMBL1127075, “Structural modification of 5-aryl-2,3-dihydroimidazo[2,1-a]isoquinoline platelet activating factor receptor antagonists” (J Med Chem, 1993).

Molecules are shown by their SMILES.

As usually defined, the ED50 is the dose at which the effect has come halfway, by size or by number of responders. Low values mean greater potency, high ones weaker potency. Usually IC50 stands for the concentration needed to halve the response being measured. High values mean a need for much substance, low ones inhibition by little substance. As a reminder, the inhibition in vivo is the drop in the measured response relative to a control, in per cent. A higher inhibition in vivo goes with strong suppression.

Platelet-activating factor receptor, sequence (P25105 whole entry): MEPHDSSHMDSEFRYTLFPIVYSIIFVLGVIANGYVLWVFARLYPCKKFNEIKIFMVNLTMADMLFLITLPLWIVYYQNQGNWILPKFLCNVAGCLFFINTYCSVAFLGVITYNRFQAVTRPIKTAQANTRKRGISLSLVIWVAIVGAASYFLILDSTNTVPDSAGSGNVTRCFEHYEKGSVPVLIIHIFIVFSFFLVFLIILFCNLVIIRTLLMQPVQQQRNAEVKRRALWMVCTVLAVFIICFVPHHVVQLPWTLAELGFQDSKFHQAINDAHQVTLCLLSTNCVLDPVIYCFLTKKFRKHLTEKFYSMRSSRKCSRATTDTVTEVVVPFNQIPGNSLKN

With `COc1cc(CCc2ccc(C3=Cc4oc(C)cc4C4=NCCN34)cc2)cc(OC)c1OC`, the median effective dose (ED50) in the assay with Cavia porcellus [1] was above 10 mg/kg; in the assay with Cavia porcellus [2], 10 mg/kg. In assay [3], this compound had an IC50 of 50 nM.
In assay [3], `COc1cc(CCc2ccc(-c3cc4ccccc4c4nc(C)cn34)cc2)cc(OC)c1OC` registered an IC50 of 35000 nM.
Consider `COc1cc(CCc2ccc(C3=Cc4ccccc4C4=NCCN34)cc2)cc(OC)c1OC`, for which the ED50 stood at 4.2 mg/kg in the assay with Cavia porcellus [1] and 5 mg/kg in the assay with Cavia porcellus [2].
For `COc1cc(CCc2ccc(-c3cc4ccccc4c4nnc(C)n34)cc2)cc(OC)c1OC`, in assay [3], the IC50 worked out at 9500 nM.
With `COc1cc(CCc2ccc(C3=Cc4ccccc4C4=NCCCN34)cc2)cc(OC)c1OC`, the ED50 was determined as 4.7 mg/kg in the assay on Cavia porcellus [1] and 3 mg/kg in the assay on Cavia porcellus [2]. Moreover, in assay [3], the IC50 came out at 40 nM.
For the compound `COc1cc(CCc2ccc(C3=Cc4ccccc4C4=NC(C)CN34)cc2)cc(OC)c1OC` (stereo unspecified), the ED50 in the assay on Cavia porcellus [1] stood at 16 mg/kg; in the assay with Cavia porcellus [2], 10 mg/kg. The IC50 in assay [3] is 220 nM.
On to `COc1cc(CCc2ccc(C3=Cc4ccccc4C4=NCC(C)(C)CN34)cc2)cc(OC)c1OC`, for which the inhibition in vivo at 20 mg/kg in the assay on Cavia porcellus [4] turned out to be 17%; in the assay on Cavia porcellus [5], 23%. This compound also displayed an IC50 in assay [3] of 500 nM.
As to `COc1cc(CCc2ccc(-c3cc4ccccc4c4nccn34)cc2)cc(OC)c1OC`, the IC50 in assay [3] is 89000 nM.
In the case of `COc1cc(CCc2ccc(C3=Cc4ccsc4C4=NCCN34)cc2)cc(OC)c1OC`, the ED50 in the assay with Cavia porcellus [1] was 0.8 mg/kg; in the assay on Cavia porcellus [2] it was 1.1 mg/kg. Further, the IC50 in assay [3] is 10 nM.
For `COc1cc(CCc2ccc(C3=Nc4ccccc4C4=NCCN34)cc2)cc(OC)c1OC`, the ED50 is 31.4 mg/kg with Cavia porcellus [1] and 31.9 mg/kg with Cavia porcellus [2]. The compound also yielded a concentration for half-maximal inhibition (IC50) in assay [3] of 1140 nM.
Consider `COc1cc(CCc2ccc(C3=Cc4ccccc4C4=NC(C)(C)CN34)cc2)cc(OC)c1OC`, for which the inhibition in vivo at 20 mg/kg in the assay on Cavia porcellus [4] came out at 24%; in the assay with Cavia porcellus [5], 17.9%. Further, in assay [3], the IC50 was 60 nM.
